# Bioassay records as filed in PubChem.
# PfG6PD inh: PfG6PD (Plasmodium falciparum) enzyme inhibition; PfGluPho enzyme, NADPH resazurin-diaphorase fluorescence; inhibition, % at 20 µM; actives 0.78% (n = 350,000);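 active = inhibition reaching at least a set limit at 20 µM in the primary screen, cut at about 59% in these data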;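 also: 0% = DMSO wells with substrate and 100% = DMSO wells lacking glucose-6-phosphate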
# G6PDH CS: counter-screen for G6PDH assay hits: L. mesenteroides G6PDH inhibition; Purified L. mesenteroides G6PDH, diaphorase/resazurin coupled fluorescence, 45 min; inhibition, % at 5 µM; actives 0.12% (n = 200,000); in the data active = inhibition above about 50%
# Diaphorase inh: counter-screen for diaphorase-based assays: diaphorase inhibitors and chemical oxidizers; inhibition, % at 20 µM; diaphorase resazurin-to-resorufin fluorescence, NADH, 16 min; bacterial (C. kluyveri) enzyme, not human; actives 0.69% (n = 190,000);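 active = primary screen inhibition at 20 µM above a set limit, cut at about 50% in these data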;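 also: plate controls were DMSO with full reaction for no effect and wells lacking NADH for full effect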
#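 controls = No-NADH positive control and DMSO neutral control | system = Clostridium kluyveri diaphorase enzyme | timing = reaction incubation of 16 min at room temperature | signal = resorufin fluorescence 544/590 nm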
# HKDC1 inhibitor: inhibitors of human hexokinase HKDC1 | Q2TB90 | recombinant HKDC1, G6PDH/diaphorase resazurin coupled fluorescence | inhibition, % at 20 µM | actives 0.16% (n = 340,000);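 active = inhibition above about 35% when tested at 20 µM, limit read from the data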;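 also: plate controls were DMSO wells with enzyme for no effect and DMSO wells lacking enzyme for full effect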
#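 Material: recombinant HKDC1 hexokinase; Amount: HKDC1 at 5 µg/mL; Medium: Tris pH 8.0 buffer with MgCl2, Tween-20, BSA, BME; Schedule: 90 min reaction incubation at room temperature, dark; Technique: coupled resazurin fluorescence, excitation 525 nm, emission 613 nm.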
# PfG6PD confirm: PfG6PD inhibition, single-dose confirmed | shares compounds with PfG6PD inh | actives 34% (n = 2,400) | recombinant PfGluPho, NADPH-diaphorase-resazurin fluorescence | inhibition, % at 20 µM;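 active = inhibition of at least 50% at 20 µM in any single replicate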;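 also: 0% = DMSO with substrate and 100% = DMSO lacking glucose-6-phosphate substrate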
# Diaph ctr 10uM: diaphorase inhibition or oxidation at 10 uM NADPH; shares compounds with PfG6PD inh; diaphorase-coupled resazurin reduction, fluorescence, NADPH 10 uM; inhibition, % at 20 µM; actives 39% (n = 820); AID 504862;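 active = average inhibition reaching 50% or more with the compound at 20 µM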;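 also: resorufin red fluorescence formed as diaphorase reduces resazurin using NADPH; 0% = DMSO with enzyme and 100% = DMSO without enzyme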
# Diaphorase 30uM: counter-screen for P. falciparum G6PD inhibitors: diaphorase inhibitors, oxidizers. Diaphorase/resazurin coupled assay, resorufin fluorescence, 30 uM NADPH. actives 29% (n = 820). AID 504863. shares compounds with PfG6PD inh. inhibition, % at 20 µM;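 active = inhibition averaging 50% or more, tested at 20 µM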;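 also: 0% = DMSO with enzyme and 100% = DMSO wells lacking diaphorase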
# An asterisk follows results filed as active; / = no result shown. A selection: hits, their analogues and other compounds. The true share with any hit is near 1.3%.
SMILES,PfG6PD inh,G6PDH CS,Diaphorase inh,HKDC1 inhibitor,PfG6PD confirm,others
CCOC(=O)CSc1ccc(-c2nc3ccccc3[nH]2)cn1,4,-6,11,1,/,
CN(C)C(=S)NC(=S)Nc1ccc2ccccc2c1,71*,/,/,6,6,
COC(=O)c1ccccc1C(=O)c1ccc2c(c1)NC(=O)CO2,68*,1,6,1,35,
CCC(C)N(CCNC(=O)c1ccc2c(c1)NC(=O)c1ccccc1S2)C1CCCCC1 (configuration not stated),76*,/,/,-3,93*,Diaph ctr 10uM=-8;Diaphorase 30uM=-13
O=[N+]([O-])c1cc2cccnc2c2ncccc12,18,/,/,4,/,
Cc1ccc(Nc2nc(-c3ccc(F)cc3)cs2)nc1,15,/,/,-6,/,
c1ccc2c(c1)[nH]c1c(N3CCOCC3)ncnc12,11,-14,2,16,/,
COc1ccc([N+](=O)[O-])cc1NC(=O)CSCc1cc(C)cc(C)c1,59*,-11,23,-8,16,
CCN(CC)S(=O)(=O)c1ccc(NC(=O)c2ccc(OCC3CCCO3)cc2)cc1 (configuration not stated),3,/,/,5,/,
COc1ccccc1CCNC(=O)c1ccc2nc[nH]c2c1,-4,/,/,7,/,
S=C(NCc1ccccc1)NNc1nc2ccccc2[nH]1,77*,-2,22,13,45,
COc1ccc(CC(=S)N2CCOCC2)cc1,66*,-4,3,-12,10,
O=C(NCCn1cc(SCc2ccc(F)cc2)c2ccccc21)c1c(F)cccc1F,86*,3,11,0,-11,
COc1cccc(OC)c1C(=O)N1CCN(C(=O)c2ccc(-c3ccccc3)cc2)CC1,4,/,/,-1,/,
O=c1c(O)c(-c2ccccc2)oc2cc(O)cc(O)c12,-30,/,/,-2,/,
Cc1ccc(S(=O)(=O)Nc2ccccc2N=Cc2ccc([N+](=O)[O-])cc2[N+](=O)[O-])cc1,84*,/,/,12,-3,
Cc1ccc(C)c2c1cc(C)c1nnc(SCC(=O)NCc3ccc4c(c3)OCO4)n12,94*,-16,0,-8,84*,Diaph ctr 10uM=93*;Diaphorase 30uM=70*
O=C1C=C(c2ccc(C(=O)O)cc2)C[C@@H](c2ccc(F)cc2)C1,-22,/,/,4,/,
Cc1cc(C)c(NC(=S)NCC2CCN(C(C)c3ccccc3)C2)c(C)c1 (configuration not stated),84*,1,6,-9,76*,Diaph ctr 10uM=0;Diaphorase 30uM=-3
O=C(N/N=C/c1cccc(Br)c1)C1CC(=O)N(c2ccccc2)C1 (configuration not stated),73*,/,/,1,45,
O=C(CCC(=O)Nc1ccc(F)cc1)N/N=C/c1cccc(Br)c1,113*,/,/,6,75*,Diaph ctr 10uM=66*;Diaphorase 30uM=59*
Cc1cc(C)n(CCC(=O)N=Nc2c(O)[nH]c3ccc(Br)cc23)n1,21,/,/,-1,/,
O=C(CCCSCCCC(=O)NN=Cc1ccccc1)NN=Cc1ccccc1,59*,/,/,0,19,
CCSc1nnc(NC(=O)c2ccc(Br)s2)s1,102*,2,8,-2,64*,Diaph ctr 10uM=70*;Diaphorase 30uM=61*
O=C(Nc1ccc(Br)cc1)c1cc([N+](=O)[O-])cc([N+](=O)[O-])c1,8,/,/,9,/,
SMILES,PfG6PD inh,G6PDH CS,Diaphorase inh,HKDC1 inhibitor,PfG6PD confirm,others
COc1cccc(N(C(=O)CCl)C(C(=O)NCCc2ccccc2)c2cccs2)c1 (configuration not stated),1,-8,0,16,/,
CC(=O)N[C@@H](C)c1nc2ccccc2n1CCCN1CCN(c2nc(-c3ccc(C)cc3)cs2)CC1,24,/,/,-3,/,
Cc1cc(C)c(S(=O)(=O)Nc2ccccc2-c2ccccc2)c(C)c1,85*,15,23,16,8,
CCn1c(SCC(=O)Nc2cccc(NC(C)=O)c2)nnc1-c1ccco1,8,/,/,1,/,
COC(=O)CCC(=O)OC1(C)C(=O)C=C2C=C(C3CC3)N(C(CO)CO)C=C2C1=O (configuration not stated),52,/,/,17,/,
O=C(O)c1cc(S(=O)(=O)N2CCOCC2)ccc1N1CCCCC1,-8,3,3,-2,/,
CNc1ncnc(Sc2ccc(Cl)cc2)c1[N+](=O)[O-],4,/,/,7,/,
COc1ccc(-c2noc(CCC(=O)N3CCN(c4ccccc4)CC3)n2)cc1,9,/,/,-7,/,
O=C1NC(=O)C(Cc2ccc(Cl)cc2)(c2ccccc2)N1 (configuration not stated),68*,/,/,-3,38,
CC(=O)Nc1ccc(C(=O)OCC(=O)N2CCC(Cc3ccccc3)CC2)cc1,-8,/,/,-5,/,
CCOc1ccc(-c2nnc(SCc3nnc(-c4ccccc4)o3)n2-c2ccccc2F)cc1,85*,12,27,3,37,
COc1ccc2ccc(OC)c(/C=N/NC(=O)c3cc4ccccc4o3)c2c1,38,/,/,/,/,
Cc1cc(C)c2c(=O)n(CC(=O)Nc3ccc(Br)c(C)c3)sc2n1,112*,/,/,6,80*,Diaph ctr 10uM=-7;Diaphorase 30uM=-14
COC(=O)c1cc(CSc2nc3ccc(C)cc3[nH]2)oc1C,61*,-2,32,-1,17,
CC(=O)c1ccccc1C(=O)N1CCCC(CNC(=O)c2ccc(F)cc2)C1 (configuration not stated),-3,/,/,/,/,
COc1ccc(OC)c(/C=N\NC(=O)CSc2nnc(CCCc3ccc(OC)c(C)c3)o2)c1,96*,4,15,2,22,
CC1CCCCN1S(=O)(=O)c1ccc(S(=O)(=O)N2CCN(C)CC2)cc1 (configuration not stated),20,/,/,-2,/,
CC(NC(=O)c1ccccc1Cl)C(=O)N1CCN(Cc2ccc3c(c2)OCO3)CC1 (configuration not stated),-6,/,/,-4,/,
COCCOC(=O)c1c(C)n(C)c2ccc(OC(=O)c3c(OC)cccc3OC)cc12,59*,/,/,-1,26,
CC(=O)c1ccc(S(=O)(=O)NCCC(=O)OCC(=O)N2CCCC2=O)cc1,-8,/,/,-3,/,
O=C(CN1CCN(c2ccc(O)cc2)CC1)Nc1cc(S(=O)(=O)N2CCCCC2)ccc1Cl,56,-2,25,11,/,
O=[N+]([O-])c1ccc(C(=S)N2CCN(c3ccc(F)cc3)CC2)cc1,54,11,4,-8,/,
Cc1cc(C)c(C)c(S(=O)(=O)N(C)CCc2ccccn2)c1C,-3,/,/,0,/,
COc1ccccc1N1C(=O)C=C(Sc2nc(C)cc(C)n2)C1=O,79*,/,/,1,87*,Diaph ctr 10uM=-4;Diaphorase 30uM=-15
Cc1nn(-c2ccc(Cl)cc2)c(=O)c2ccccc12,-5,1,4,-12,/,
O=c1sc2ccccc2c(=O)n1Cc1ccccc1F,2,0,5,1,/,
COc1ccc(NC(=O)CSc2nnc(-c3cccc(O)c3)o2)cc1,80*,/,/,2,39,
COc1ccc(-c2nc3ccccc3[nH]2)cc1,61*,1,4,-10,15,
